# Measurements as given in publication PMC5474392 (Bioorganic & medicinal chemistry letters, 2016).
# pIC50: −log10 of the molar value.
# Tests used:
# MCF-7 = experiment: antiproliferative assay, MCF-7; type: cell-based; conditions: Homo sapiens, MCF7, read-out: IC50 MCF-7
# In short: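 Run as an antiproliferative screen on human cancer lines alongside the normal mammary epithelial line MCF-10, with a positive control included. The highest test concentration was 33.3 μM.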
# MCF-10 = experiment: antiproliferative assay, normal mammary epithelial cell line MCF-10; type: cell-based; conditions: Homo sapiens, MCF10, read-out: IC50 MCF-10
# In short: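 Human cancer and normal mammary epithelial lines were tested in an antiproliferative assay. Shikonin served as the positive control. The highest test concentration was 33.3 μM.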
structure (smiles),measurement,setting,value
O=C1C2=C(C(=O)c3ccccc31)C(O)C1=C(O)CC(c3ccccc3)C1=C2O (stereo not drawn) [Compound 4a],pIC50,MCF-7,< 4.48
same,pIC50,MCF-10,< 4.48
"COc1cccc2c1C(=O)c1c(O)c3c(c(O)c1C2=O)C[C@@](O)(C(=O)CO)C[C@@H]3O[C@H]1C[C@H](N)[C@H](O)[C@H](C)O1 [Doxorubicin, reference compound]",pIC50,MCF-7,5.93
